SKN-1 block: blocks SKN-1 activity in C. elegans; C. elegans VP596 Pgst-4::GFP/RFP ratio, acrylamide-induced, 24 h; inhibition, % at 21.8 µM; 0.49% of 360,000 active; AID 624304;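 active = interference check ratio from 0.5 to 1.5 plus GFP to RFP signal ratio inhibition reaching or exceeding a fixed threshold, cut at about 30% in these data, passing the limit was not always enough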
SUMO1-SIM PPI: alters human SUMO1 binding to SIM partners; P63165; AID 602429; inhibition, % at 20 µM; SUMO1 binding to a labelled peptide, TR-FRET, 1 h; 0.33% of 360,000 active; in the data active = inhibition above about 37%
CSN deneddyl inh: blocks human CSN-mediated cullin deneddylation; 0.38% of 360,000 active; Q92905; inhibition, % at 12.5 µM; Purified CSN, SCF-Nedd8-OG deneddylation, fluorescence polarization; AID 651999;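 active = pattern-corrected inhibition above about 35%, with an unprinted fluorescence ratio check between 0.5 and 1.5, limit read from the data, passing the limit was not always enough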;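 also: 0% = enzyme with substrate and 100% = substrate without enzyme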
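Test system: purified human Csn5 enzyme expressed in HEK293T cells. Amount: 0.24 nM enzyme. Reagent: SCFSkp2-Nedd8OG substrate at 10 nM final. Schedule: 90 min incubation of compound, enzyme and substrate at room temperature. Detection: fluorescence polarization. Read-out: % inhibition of substrate cleavage by Csn5.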
MT1-MMP act inh: blocks activation of human MT1-MMP | GFP/RFP ratio change, % at 20 µM | AID 651647 | P50281 | HT1080 RFP-PRO-GFP cells, GFP/RFP ratio fluorescence, overnight; percent of plate control window, DMSO zero | 0.061% of 360,000 active;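 active = GFP/RFP ratio change of at least 30% with cell ATP level not reduced by more than half and red fluorescence within 50% of control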
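system = RFP-PRO-GFP reporter HT1080 cells | dosing = 20 µM single dose, 1% DMSO | timing = overnight cell settling, then overnight compound exposure, 37 °C, 5% CO2 | read-out basis = GFP/RFP fluorescence ratio | controls = DMSO and RFP-L50D-GFP cell wells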
Rpn11 inh: Rpn11 (human) deubiquitinase inhibition | inhibition, % at 20 µM | AID 588493 | human 26S proteasome, Ub4-pepOG fluorescence polarization; 20S core pre-blocked with epoxomicin | 0.59% of 360,000 active | O00487;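 active = inhibition at 20 µM, scaled to each plate's controls, above about 33%, limit read from the data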
DNMT1 inh: blocks human DNA methyltransferase DNMT1. P26358. DNMT1 molecular beacon, Hinp1I cleavage, fluorescence. inhibition (reported as % activation of signal), % at 10 µM. 0.83% of 360,000 active. AID 588458; in the data active = inhibition above about 50%
Beacon interf DR: counter-screen for DNMT1 inhibitors: spectral interference, dose response | molecular beacon fluorescence | shares compounds with DNMT1 inh | 200 tested, under 10 active | IC50, µM; call rule not given here
DNMT1 inh conf: confirmation of human DNMT1 inhibitors; shares compounds with DNMT1 inh; DNMT1 molecular beacon HinP1I cleavage, fluorescence; inhibition, % at 10 µM; 8% of 2,300 active; AID 602385;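 active = average inhibition of at least 30% in the single-concentration confirmation test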
Beacon interf: shows spectral interference in the DNMT1 beacon assay; shares compounds with DNMT1 inh; DNMT1 molecular beacon spectral interference counterscreen, fluorescence 485/520; activation (fluorescence interference), % at 10 µM; 1% of 2,300 active; AID 602387;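 active = activation of at least 30% at 10 µM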;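 also: DNMT1 catalytic domain with a HinP1I cleavage step and a FAM/dabcyl DNA beacon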
An asterisk follows results filed as active; / = no result given. Only some compounds are listed: those with a hit (about 2.3% of all), similar ones and a draw of the others.

SMILES	SKN-1 block	SUMO1-SIM PPI	CSN deneddyl inh	MT1-MMP act inh	Rpn11 inh	DNMT1 inh	DNMT1 inh conf	Beacon interf	others
O=C1Nc2ccccc2-n2nnnc2C1N1CCN(C(=O)c2ccco2)CC1 (stereo unspecified)	-8	-7	-2	-2	/	/	/	/
Cc1ccccc1/C=N/Nc1ccnc2cc(Cl)ccc12	-2	26	2	-2	6	70*	3	-2
CCOc1ccc(CCNC(=O)C2CC(C)=CCC2C(=O)O)cc1OCC (stereo unspecified)	18	56*	5	0	-12	53*	3	3
CCOC(=O)C1C(C(=O)OCC)C2C(=O)C3C(C(=O)OCC)C(C(=O)OCC)C3C(=O)C12 (stereo unspecified)	-6	-2	-4	5	2	3	/	/
COc1cc(/C=N/NC(=O)c2sc(N)c(C#N)c2C)ccc1O	-11	-8	-8	-4	0	-5	/	/
O=C(c1cccc(-n2cccc2)c1)N1CCN(S(=O)(=O)c2ccccc2)CC1	-14	76*	30	0	/	97*	12	0
O=C1Nc2c(Cl)cc(Cl)cc2C1=O	6	-5	6	-4	3	60*	16	-13	Beacon interf DR=>99
CCOC(=O)C1(C)CCCCCN1C(=O)c1ccc(N(C)C)cc1 (stereo unspecified)	-4	4	-3	-2	-6	2	/	/
COC(=O)[C@]12CCCCC=C1N(Cc1ccco1)C(=O)[C@H](CC(=O)NCC13CC4CC(CC(C4)C1)C3)C2	9	6	0	-2	/	/	/	/
NC(c1csc(Nc2ccc(C(=O)NCCCO)cn2)n1)c1ccccc1Cl (stereo unspecified)	8	5	0	-6	2	-8	/	/
Clc1ccc2c(N/N=C/c3ccc(Br)cc3)ccnc2c1	8	1	-18	-1	-4	66*	3	2
COc1ccc(C(C)(O)c2nc(-c3cccc(O)c3)cs2)cc1 (stereo unspecified)	16	1	6	-8	4	-1	/	/
COc1cc(CC(NC(C)=O)C(=O)NC2CCN(c3nc(C)cc(C)c3C#N)CC2)cc(OC)c1 (stereo unspecified)	-15	42*	-2	-9	2	13	/	/
CCOC(=O)Cc1ccc(Nc2nc3cc(-c4sccc4C)sc3c(=O)n2C)cc1	4	-5	0	1	3	-16	/	/
CC(C)CNC(=O)C1C2C=CC(C2)C1C(=O)O (stereo unspecified)	3	6	-2	0	-2	1	/	/
COc1ccc(-c2csc(NC(=S)NC(=O)c3cccs3)n2)cc1Br	3	-1	1	1	4	-3	/	/
Cc1cc(=O)[nH]c(N/N=C/CCc2ccccc2)n1	3	-1	1	0	-5	56*	4	28
Cc1nc2ccc(C(=O)Nc3ccc4c(c3)OCC(=O)N4)cn2c1N(C)C(=O)CCc1ccccc1	4	2	4	1	-1	0	/	/
O=S(=O)(NC1CCCCC1Nc1ccc(Cl)cc1)c1ccccc1 (stereo unspecified)	16	0	-8	-4	-4	73*	1	4
CCOC(=O)/C=c1\s/c(=C\c2ccc(C#N)cc2)c(=O)n1CC(=O)NCc1ccco1	-3	-7	1	4	-2	50*	0	-4
Cc1ccc(C)c(/C(O)=C2/C(=O)C(=O)N(CCN3CCOCC3)C2c2ccco2)c1 (stereo unspecified)	8	0	9	-13	-19	83*	2	3
O=C(Cc1nnc(NC(=O)Nc2ccc(Cl)cc2)s1)NCc1ccccc1	3	1	-6	-2	8	48	1	4
O=C(Cc1ccccc1)N/N=C/c1ccc(OC(=O)/C=C\c2ccco2)cc1	-24	0	-1	-4	3	-1	/	/
CN(C)c1ccc(CNC(=O)C2Cc3c(-c4cccc(C(N)=O)c4)ccnc3O2)cc1 (stereo unspecified)	-10	12	-4	1	6	-1	/	/
CC(C)(C)c1ccc(-c2csc(NC(=O)CN3C(=O)NC4(CCCCC4)C3=O)n2)cc1	16	-1	4	-3	18	54*	-1	-2
SMILES	SKN-1 block	SUMO1-SIM PPI	CSN deneddyl inh	MT1-MMP act inh	Rpn11 inh	DNMT1 inh	DNMT1 inh conf	Beacon interf	others
NC(=NC(=O)c1ccc(OCC(F)(F)F)nc1)c1ccccc1	38*	0	-4	2	-2	17	/	/
CCCCNC(=O)C1C(c2ccc(C(F)(F)F)cc2)=Nc2ccccc2N1C(=O)c1ccc2nc(C)[nH]c2c1 (stereo unspecified)	2	-1	-6	1	/	/	/	/
Cc1ccccc1NC(=O)COC(=O)c1ccc(CSc2ccc(Cl)cc2)cc1	-2	-1	4	-4	-8	52*	4	6
CCOC(=O)N1CCN(C(=O)c2ccc3c(c2)sc2nc(-c4ccc(OC)cc4)cn23)CC1	3	4	-1	3	2	-3	/	/
CCc1ccccc1NC(=O)COc1ccc2oc(-c3ccc(OC)cc3)cc(=O)c2c1	12	9	11	10	-4	68*	5	5
CCCCNC(=O)c1nc(C2CCN(S(=O)(=O)c3c(OC)cccc3OC)CC2)oc1-c1ccccc1	-13	3	-2	1	/	/	/	/
Cc1cc(C)cc(NC(=O)Cn2nnc(C(=O)NCCc3ccccc3)c2N)c1	-5	6	37*	1	26	67*	1	-1
Cc1cccc(NC(=O)/C=C/c2ccc([N+](=O)[O-])s2)c1	-6	-9	-5	-177	12	0	/	/
CN(C)C(CNC(=O)c1cc(-c2ccco2)nc2ccccc12)c1ccccc1 (stereo unspecified)	-2	-8	33	-4	-27	86*	46*	-2	Beacon interf DR=>99
CN(C)S(=O)(=O)c1ccc2c(c1)C(CC(=O)O)OC2=O (stereo unspecified)	-33	4	-1	3	-5	91*	6	11
COc1ccc(OC)c(-c2csc3nnc(SCC(=O)Nc4ccc(NC(C)=O)cc4)n23)c1	6	4	2	0	-5	-4	/	/
Nc1ncnc2c1ncn2[C@@H]1O[C@H](C(=O)Nc2cc(C(F)(F)F)cc(C(F)(F)F)c2)[C@@H](O)[C@H]1O	12	3	-3	2	-1	3	/	/
O=C(Nc1ccc(NC(=O)c2sc3ccccc3c2Cl)cc1Cl)c1ccco1	1	-1	11	5	18	75*	0	-2
CCOC(=O)C1(C)/C(=N/Nc2cccc(Cl)c2)C(=O)C(=O)N1c1ccccc1 (stereo unspecified)	21	-28	2	2	-1	5	/	/
CC1(C)CCCN(C(=O)c2coc(=O)c(Br)c2)C1	5	3	48	-6	/	87*	103*	-4	Beacon interf DR=>99
COc1ccc(C(=O)c2[nH]c(N)c(C(=O)NCCc3c[nH]c4ccccc34)c2-c2ccc(OC)c(OC)c2)cc1	12	-8	-3	-4	/	/	/	/
CCOC(=O)c1c(C)[nH]c(C(=O)OCC(=O)Nc2cc(C)ccc2OC)c1C	0	-3	7	4	20	62*	2	1

Screening results: PubChem BioAssay, Sanford-Burnham Center for Chemical Genomics
